Assay results taken from ChEMBL document CHEMBL1921735, “Antibacterial optimization of 4-aminothiazolyl analogues of the natural product GE2270 A: identification of the cycloalkylcarboxylic acids” (J Med Chem, 2011).
Converted amounts (≈) assume the structure as drawn. The source made the active and inactive calls.

Columns and labels:
Staphylococcus aureus [1] = test: Antibacterial activity against methicillin-resistant Staphylococcus aureus isolate A4.018 by CLSI M07-A8 method; format: functional
Enterococcus faecalis [2] = test: Antibacterial activity against Enterococcus faecalis isolate NB04025 infected in CD1 mouse assessed as protection against bacterial infection administered immediately after infection measured on day 5; format: functional; conditions: isolate NB04025, 120 h
Outline: (§1)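 Mouse lethal systemic infection: ip injection of 1 × 10^8 cfu/mouse (10−100× minimal lethal dose), E. faecalis in 50% sterile rat fecal extract, S. aureus in 0.9% NaCl. Therapy by tail-vein bolus at several doses, six mice per group. Started immediately for E. faecalis; at 1 and 5 h post-inoculation for S. aureus.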

Staphylococcus aureus [3] = test: Antibacterial activity against GE2270-A-resistant Staphylococcus aureus harboring tufA G258D mutant gene by CLSI M07-A8 method; format: functional
Enterococcus faecium = test: Antibacterial activity against Enterococcus faecium 7130724 by CLSI M07-A8 method; format: functional
Outline: (§2)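 Broth microdilution MIC run per CLSI M07-A8 (2009).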

Streptococcus pneumoniae = test: Antibacterial activity against Streptococcus pneumoniae by CLSI M07-A8 method; format: functional, organism-based; outline: as §2
Enterococcus faecalis [4] = test: Antibacterial activity against Enterococcus faecalis ATCC 29212 by CLSI M07-A8 method; format: functional; outline: as §2
Escherichia coli = test: Antibacterial activity against Escherichia coli S30 assessed as inhibition of protein synthesis after 2 hrs by luminescence analysis; conditions: S30, 2 h
Streptococcus pyogenes = test: Antibacterial activity against Streptococcus pyogenes ATCC BAA-595 by CLSI M07-A8 method; format: functional; outline: as §2
Staphylococcus aureus [5] = test: Antibacterial activity against Staphylococcus aureus ATCC 49951 infected in CD1 mouse assessed as protection against bacterial infection administered 5 hrs post infection measured on day 5; format: functional; outline: as §1

| Compound | MIC (Staphylococcus aureus [1]) [µg/mL] | ED50 (Enterococcus faecalis [2]) [mg/kg] | Activity (Staphylococcus aureus [3]) | MIC (Enterococcus faecium) [µg/mL] | Activity (Streptococcus pneumoniae) | MIC (Enterococcus faecalis [4]) [µg/mL] | IC50 (Escherichia coli) [nM] | MIC (Streptococcus pyogenes) [µg/mL] | ED50 (Staphylococcus aureus [5]) [mg/kg] |
| --- | --- | --- | --- | --- | --- | --- | --- | --- | --- |
| CNC(=O)C[C@@H]1NC(=O)c2csc(n2)-c2ccc(-c3nc(NC(=O)CCCCC(=O)O)cs3)nc2-c2csc(n2)-c2csc(n2)[C@H]([C@@H](O)c2ccccc2)NC(=O)CNC(=O)c2nc(sc2COC)[C@H](C(C)C)NC(=O)c2nc1sc2C | 0.125 (≈ 0.102 µM) | 5.5 | inactive | 0.125 (≈ 0.102 µM) | Active | 0.06 (≈ 0.049 µM) | 1200 | 4 (≈ 3.27 µM) | 10.5 |
| CNC(=O)C[C@@H]1NC(=O)c2csc(n2)-c2ccc(-c3nc(NC(=O)O[C@H]4CC[C@H](N)CC4)cs3)nc2-c2csc(n2)-c2csc(n2)[C@H]([C@@H](O)c2ccccc2)NC(=O)CNC(=O)c2nc(sc2COC)[C@H](C(C)C)NC(=O)c2nc1sc2C | 1 (≈ 0.808 µM) | < 3.3 | inactive | 0.5 (≈ 0.404 µM) | Active | 0.5 (≈ 0.404 µM) |  | 8 (≈ 6.46 µM) | 19.3 |
| CNC(=O)C[C@@H]1NC(=O)c2csc(n2)-c2ccc(-c3nc(NC(=O)OCCCC(N)=O)cs3)nc2-c2csc(n2)-c2csc(n2)[C@H]([C@@H](O)c2ccccc2)NC(=O)CNC(=O)c2nc(sc2COC)[C@H](C(C)C)NC(=O)c2nc1sc2C | 0.5 (≈ 0.408 µM) |  |  | 0.25 (≈ 0.204 µM) | Active | 0.25 (≈ 0.204 µM) | 2400 | > 32 |  |
| CNC(=O)C[C@@H]1NC(=O)c2csc(n2)-c2ccc(-c3nc(NC(=O)CCCCN)cs3)nc2-c2csc(n2)-c2csc(n2)[C@H]([C@@H](O)c2ccccc2)NC(=O)CNC(=O)c2nc(sc2COC)[C@H](C(C)C)NC(=O)c2nc1sc2C | 1 (≈ 0.836 µM) |  |  | 1 (≈ 0.836 µM) | Active | 0.5 (≈ 0.418 µM) | 1900 | 4 (≈ 3.35 µM) |  |
| CNC(=O)C[C@@H]1NC(=O)c2csc(n2)-c2ccc(-c3nc(NC(=O)C(F)(F)F)cs3)nc2-c2csc(n2)-c2csc(n2)[C@H]([C@@H](O)c2ccccc2)NC(=O)CNC(=O)c2nc(sc2COC)[C@H](C(C)C)NC(=O)c2nc1sc2C | > 32 |  |  | 1 (≈ 0.839 µM) | Active | 1 (≈ 0.839 µM) | > 32000 | > 32 |  |
| CNC(=O)C[C@@H]1NC(=O)c2csc(n2)-c2ccc(-c3nc(NC(=O)OCCCC(=O)O)cs3)nc2-c2csc(n2)-c2csc(n2)[C@H]([C@@H](O)c2ccccc2)NC(=O)CNC(=O)c2nc(sc2COC)[C@H](C(C)C)NC(=O)c2nc1sc2C | 0.06 (≈ 0.0489 µM) | 3.1 | inactive | 0.06 (≈ 0.0489 µM) | Active | 0.03 (≈ 0.0245 µM) |  | 1 (≈ 0.815 µM) | 5.4 |
| CNC(=O)C[C@@H]1NC(=O)c2csc(n2)-c2ccc(-c3nc(NC(=O)CCCCP(=O)(O)O)cs3)nc2-c2csc(n2)-c2csc(n2)[C@H]([C@@H](O)c2ccccc2)NC(=O)CNC(=O)c2nc(sc2COC)[C@H](C(C)C)NC(=O)c2nc1sc2C | > 32 |  |  | > 32 | Active | > 32 | 1500 | > 32 |  |
| CNC(=O)C[C@@H]1NC(=O)c2csc(n2)-c2ccc(-c3nc(NC(=O)CCCN(C)C)cs3)nc2-c2csc(n2)-c2csc(n2)[C@H]([C@@H](O)c2ccccc2)NC(=O)CNC(=O)c2nc(sc2COC)[C@H](C(C)C)NC(=O)c2nc1sc2C | 1 (≈ 0.827 µM) |  |  | 1 (≈ 0.827 µM) | Active | 0.5 (≈ 0.413 µM) | 2600 | 4 (≈ 3.31 µM) |  |
| CNC(=O)C[C@@H]1NC(=O)c2csc(n2)-c2ccc(-c3nc(NC(=O)CCCO)cs3)nc2-c2csc(n2)-c2csc(n2)[C@H]([C@@H](O)c2ccccc2)NC(=O)CNC(=O)c2nc(sc2COC)[C@H](C(C)C)NC(=O)c2nc1sc2C | 1 (≈ 0.846 µM) |  |  | 0.5 (≈ 0.423 µM) | Active | 0.5 (≈ 0.423 µM) | > 16000 | > 32 |  |
| CNC(=O)C[C@@H]1NC(=O)c2csc(n2)-c2ccc(-c3nc(NC(=O)c4cnc(C(=O)O)cn4)cs3)nc2-c2csc(n2)-c2csc(n2)[C@H]([C@@H](O)c2ccccc2)NC(=O)CNC(=O)c2nc(sc2COC)[C@H](C(C)C)NC(=O)c2nc1sc2C | 0.5 (≈ 0.401 µM) | 2.2 |  | 0.25 (≈ 0.201 µM) | Active | 0.25 (≈ 0.201 µM) |  | 8 (≈ 6.42 µM) | 13.9 |
| CNC(=O)C[C@@H]1NC(=O)c2csc(n2)-c2ccc(-c3nc(NC(=O)[C@H](CN)CCC(=O)O)cs3)nc2-c2csc(n2)-c2csc(n2)[C@H]([C@@H](O)c2ccccc2)NC(=O)CNC(=O)c2nc(sc2COC)[C@H](C(C)C)NC(=O)c2nc1sc2C | 1 (≈ 0.807 µM) | > 60 | inactive | 1 (≈ 0.807 µM) | Active | 0.5 (≈ 0.403 µM) |  | > 32 | 9.5 |
| CNC(=O)C[C@@H]1NC(=O)c2csc(n2)-c2ccc(-c3nc(NC(=O)OCCCCN)cs3)nc2-c2csc(n2)-c2csc(n2)[C@H]([C@@H](O)c2ccccc2)NC(=O)CNC(=O)c2nc(sc2COC)[C@H](C(C)C)NC(=O)c2nc1sc2C | 1 (≈ 0.825 µM) |  | inactive | 1 (≈ 0.825 µM) | Active | 0.5 (≈ 0.413 µM) |  | 8 (≈ 6.6 µM) | 6.48 |
| CNC(=O)C[C@@H]1NC(=O)c2csc(n2)-c2ccc(-c3nc(NC(=O)[C@H](C)CCC(=O)O)cs3)nc2-c2csc(n2)-c2csc(n2)[C@H]([C@@H](O)c2ccccc2)NC(=O)CNC(=O)c2nc(sc2COC)[C@H](C(C)C)NC(=O)c2nc1sc2C | 0.25 (≈ 0.204 µM) | 11.1 | inactive | 0.5 (≈ 0.408 µM) | Active | 0.25 (≈ 0.204 µM) |  | 4 (≈ 3.27 µM) | 10.6 |
| CNC(=O)C[C@@H]1NC(=O)c2csc(n2)-c2ccc(-c3nc(NC(=O)CCCCC(=O)OC)cs3)nc2-c2csc(n2)-c2csc(n2)[C@H]([C@@H](O)c2ccccc2)NC(=O)CNC(=O)c2nc(sc2COC)[C@H](C(C)C)NC(=O)c2nc1sc2C | > 32 |  |  | 2 (≈ 1.61 µM) | Active | 4 (≈ 3.23 µM) | > 32000 | > 32 |  |
| CNC(=O)C[C@@H]1NC(=O)c2csc(n2)-c2ccc(-c3nc(NC(=O)OCCOCCOCCOC)cs3)nc2-c2csc(n2)-c2csc(n2)[C@H]([C@@H](O)c2ccccc2)NC(=O)CNC(=O)c2nc(sc2COC)[C@H](C(C)C)NC(=O)c2nc1sc2C | 4 (≈ 3.11 µM) |  |  | 0.5 (≈ 0.389 µM) | Active | 0.5 (≈ 0.389 µM) | 10800 | > 32 |  |
| CNC(=O)C[C@@H]1NC(=O)c2csc(n2)-c2ccc(-c3nc(NC(=O)O[C@H]4C[C@@H](C(=O)O)C4)cs3)nc2-c2csc(n2)-c2csc(n2)[C@H]([C@@H](O)c2ccccc2)NC(=O)CNC(=O)c2nc(sc2COC)[C@H](C(C)C)NC(=O)c2nc1sc2C | 0.06 (≈ 0.0484 µM) | 1 |  | 0.03 (≈ 0.0242 µM) | Active | 0.06 (≈ 0.0484 µM) |  | 1 (≈ 0.807 µM) | 2.9 |
| CNC(=O)C[C@@H]1NC(=O)c2csc(n2)-c2ccc(-c3nc(NC(=O)c4ccc(C(=O)O)cn4)cs3)nc2-c2csc(n2)-c2csc(n2)[C@H]([C@@H](O)c2ccccc2)NC(=O)CNC(=O)c2nc(sc2COC)[C@H](C(C)C)NC(=O)c2nc1sc2C | 0.25 (≈ 0.201 µM) | 0.8 |  | < 0.06 | Active | 0.125 (≈ 0.1 µM) |  | 4 (≈ 3.21 µM) | 4.4 |
